Assay results published in paper PMC4618315 (Nature, 2015).
Positions count from the first letter of the chain named.

Tests used:
Format in all cases: binding
rGLUT5 Q166E = biological target: T1, rGLUT5 Q166E (Rattus norvegicus, UniProt P43427, A285T/N50Y/Q166E/T452S); assay: Tryptophan fluorescence quenching of purified rat GLUT5 Q166E mutant; conditions: rGLUT5 Q166E relative to WT; 40 mM sugar
T1 sequence (P43427 with tags, fused parts or gaps N50Y/Q166E/A285T/T452S): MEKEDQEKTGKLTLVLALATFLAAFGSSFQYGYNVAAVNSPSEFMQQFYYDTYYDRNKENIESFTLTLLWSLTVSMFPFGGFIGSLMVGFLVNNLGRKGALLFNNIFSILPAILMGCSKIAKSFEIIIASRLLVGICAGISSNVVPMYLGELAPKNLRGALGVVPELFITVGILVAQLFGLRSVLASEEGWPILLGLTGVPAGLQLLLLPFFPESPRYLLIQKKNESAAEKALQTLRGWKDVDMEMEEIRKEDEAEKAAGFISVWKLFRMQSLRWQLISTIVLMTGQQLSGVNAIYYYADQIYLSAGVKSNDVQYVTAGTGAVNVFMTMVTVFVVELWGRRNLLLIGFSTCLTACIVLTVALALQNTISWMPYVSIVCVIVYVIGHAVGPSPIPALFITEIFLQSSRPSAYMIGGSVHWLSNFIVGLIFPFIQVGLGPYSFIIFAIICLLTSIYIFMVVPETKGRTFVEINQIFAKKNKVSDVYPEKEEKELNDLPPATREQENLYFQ
Procedure, shortened: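 Deglycosylated N50Y rat background carried the Q166E mutation, made by PCR mutagenesis and purified as WT (Ni-NTA, SEC in DDM). Protein was used at 0.06 mg/ml in 20 mM Tris pH 7.5, 150 mM NaCl, 0.03% DDM, with or without 5 mM HgCl2 pre-incubation. Single 40 mM D-fructose or D-glucose additions, or increasing D-glucose, were incubated 2 min at room temperature. Readout: excitation 295 nm, 338 nm emission peak; triplicate.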

[1] = biological target: T2, rGLUT5 (rat GLUT5 deglycosylation mutant N50Y, "WT") (Rattus norvegicus, UniProt P43427, A285T/N50Y/T452S); assay: Tryptophan fluorescence quenching of purified rat GLUT5 WT
T2 sequence (P43427 with tags, fused parts or gaps N50Y/A285T/T452S): T1 sequence (P43427 with tags, fused parts or gaps N50Y/Q166E/A285T/T452S) with E166Q

bovine GLUT5 = biological target: T3, bovine GLUT5 (Bos taurus, UniProt P58353, N51A)
T3 sequence (P58353 with tags, fused parts or gaps N51A): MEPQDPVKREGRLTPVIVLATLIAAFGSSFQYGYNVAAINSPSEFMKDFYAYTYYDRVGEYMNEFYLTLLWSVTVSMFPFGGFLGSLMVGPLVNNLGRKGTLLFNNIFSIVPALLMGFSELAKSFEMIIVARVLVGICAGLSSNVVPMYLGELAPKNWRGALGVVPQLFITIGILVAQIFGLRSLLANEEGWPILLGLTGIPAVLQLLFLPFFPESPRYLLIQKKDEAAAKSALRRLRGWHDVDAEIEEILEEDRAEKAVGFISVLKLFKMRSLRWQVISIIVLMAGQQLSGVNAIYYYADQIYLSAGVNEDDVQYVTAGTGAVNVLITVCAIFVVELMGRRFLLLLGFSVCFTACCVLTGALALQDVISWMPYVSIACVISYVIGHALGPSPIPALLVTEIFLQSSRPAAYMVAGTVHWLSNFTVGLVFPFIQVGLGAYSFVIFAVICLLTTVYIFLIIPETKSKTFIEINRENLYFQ
Procedure, shortened: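 Bovine construct (residues 1–473 of 501, N51A deglycosylation) was expressed in S. cerevisiae, solubilised in 1% DDM and bound to Ni-NTA. It was TEV-cleaved and run on SEC in 10 mM Tris-HCl pH 7.5, 150 mM NaCl, 0.09% UDMβ. D-fructose was added sequentially, with 2 min room-temperature incubation after each addition. Trp fluorescence: excitation 295 nm, emission 338 nm.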

[2] = biological target: T4, rGLUT5 with a single tryptophan residue (W419) (Rattus norvegicus, UniProt P43427, N50Y/W191F/W239F/W265F/W275F/W338F/W370F/W70F); assay: Tryptophan fluorescence quenching of rat GLUT5 single tryptophan; conditions: 40 mM sugar
T4 sequence (P43427 with tags, fused parts or gaps N50Y/W70F/W191F/W239F/W265F/W275F/A285T/W338F/W370F/T452S): T1 sequence (P43427 with tags, fused parts or gaps N50Y/Q166E/A285T/T452S) with W70F, E166Q, W191F, W239F, W265F, W275F, W338F, W370F
Procedure, shortened: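 Single-Trp rat protein (N50Y plus W70F, W191F, W239F, W265F, W275F, W338F, W370F) was used at 0.06 mg/ml in 20 mM Tris pH 7.5, 150 mM NaCl, 0.03% DDM, with or without 5 mM HgCl2. Sugars were each added at 40 mM final; D-fructose was also added sequentially up to 40 mM. After 2 min at room temperature: excitation 295 nm, emission 338 nm. Kd by non-linear regression; triplicate.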

| sugar binding (in words) (rGLUT5 Q166E) | Kd ([1]; Kd, purified rGLUT5 WT (N50Y) in DDM, excitation 295 nm, emission 338 nm, n = 3) [mM] | quenching of tryptophan fluorescence (in words) ([1]; addition of sugar (40 mM) to rGLUT5) | Kd (bovine GLUT5) [mM] | tryptophan quenching (in words) [2] | SMILES |
| --- | --- | --- | --- | --- | --- |
| clearly weakens | 6 to 9 | strong quenching | 5.5 ± 0.6 | – | O=C(CO)[C@@H](O)[C@H](O)[C@H](O)CO [D-fructose] |
| – | – | – | – | No tryptophan quenching | O=C[C@H](O)[C@@H](O)[C@@H](O)[C@H](O)CO [D-galactose] |
| robust binding | – | – | – | No tryptophan quenching | OC[C@H]1OC(O)[C@H](O)[C@@H](O)[C@@H]1O (stereo partly drawn) [D-glucose] |
| – | – | – | – | No tryptophan quenching | O=C(CO)[C@H](O)[C@@H](O)[C@@H](O)CO [L-fructose, reference compound] |
